Source: article PMC11359625 (ACS Omega, 2024)
≈ marks a conversion by molar mass, not a printed value. Where two headings read alike, the source gives them in different places.

Experiments:
PTP1B [1] = conditions: cited from earlier work
human lens AR = conditions: at a dose of 5 μM; cited from earlier work
polyol pathway = conditions: cited from earlier work
AR [2] = conditions: cited from earlier work
PTP1B [3] = conditions: cited from earlier work; remark: listed apart in the source
AR [4] = conditions: cited from earlier work; remark: listed apart in the source
AR [5] = conditions: read-out: IC50 AR inhibition; in vitro; cited from earlier work
human recombinant AR = conditions: cited from earlier work
PTP1B [6] = target: T1, PTP1B (Homo sapiens, UniProt P18031); experiment: PTP1B inhibitory activity with pNPP substrate; format: biochemical
T1 sequence (P18031 1-435): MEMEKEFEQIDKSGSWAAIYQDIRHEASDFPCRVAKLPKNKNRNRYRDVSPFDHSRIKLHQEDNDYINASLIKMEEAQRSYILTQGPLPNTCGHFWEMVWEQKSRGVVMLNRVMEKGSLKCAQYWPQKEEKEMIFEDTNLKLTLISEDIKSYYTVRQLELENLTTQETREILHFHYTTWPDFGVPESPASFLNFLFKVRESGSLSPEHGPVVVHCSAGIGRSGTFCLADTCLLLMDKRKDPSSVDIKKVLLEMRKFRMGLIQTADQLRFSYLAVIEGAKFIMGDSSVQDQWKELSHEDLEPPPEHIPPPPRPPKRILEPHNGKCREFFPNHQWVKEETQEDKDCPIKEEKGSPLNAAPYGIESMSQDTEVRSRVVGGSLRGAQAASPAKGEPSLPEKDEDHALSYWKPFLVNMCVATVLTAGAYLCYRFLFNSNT

C57BL/KsJ-db/db mice = conditions: 20 and 40 mg/kg body weight; cited from earlier work
IR-HepG2 cells = experiment: 2-NBDG glucose uptake in insulin-resistant HepG2 cells; format: cell-based; conditions: 24 h treatment, concentration-dependent
In short: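 Insulin resistance induced in confluent HepG2 (5 × 10³ cells/well; MEM, 10% FBS, 37 °C, 5% CO2) with 1 μM insulin for 24 h. Test compound added at several concentrations below 50 μM for 24 h, then 1 μM insulin for 30 min and 50 μM 2-NBDG for 30 min. Cells washed with ice-cold PBS; fluorescence read at ex 485/em 528 nm. Uptake expressed relative to untreated normal HepG2 (100%); mean ± SEM, triplicate.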

[7] = target: Recombinant human aldose reductase (Homo sapiens, UniProt P15121); experiment: AR activity assay; format: biochemical
AR [8] = target: AR (Homo sapiens, UniProt P15121); experiment: Kinetic study, Lineweaver–Burk plot, AR; format: biochemical; conditions: alkannin 0-20 μM
In short: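 Recombinant human aldose reductase in 0.05 M sodium phosphate, pH 6.2, with 0.3 mM NADPH and DL-glyceraldehyde substrate, at several test-compound concentrations. Activity followed as the fall in NADPH absorbance at 340 nm over 4 min. Inhibition type assigned from a Lineweaver–Burk double-reciprocal plot; mean ± SEM of triplicate experiments.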

[9] = system: PTP1B mRNA in IR-HepG2 cells; experiment: PTP1B mRNA expression by real-time qPCR; format: cell-based
HepG2 cells [10] = experiment: MTT cytotoxicity assay; format: cell-based; conditions: up to 50 μM, 24 h
In short: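 Normal HepG2 cells seeded at 5 × 10³ cells/well and grown 24 h. Test compound in DMSO added at […] for 24 h. MTT then added, and absorbance used to calculate percent cell viability.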

PTP1B [11] = target: T1, PTP1B; experiment: Kinetic study, Lineweaver–Burk plot, PTP1B; format: biochemical; conditions: alkannin 0-20 μM
In short: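 Recombinant human PTP1B (0.5 units in PTP1B reaction buffer) preincubated with the test compound at several concentrations for 10 min at 37 °C. pNPP substrate then added and incubated 15 min at 37 °C; reaction stopped with 10 M NaOH and read at 405 nm. Inhibition type taken from a Lineweaver–Burk plot; mean ± SEM, triplicate experiments.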

HepG2 cells [12] = conditions: up to 40 μM; ref Xue et al.; cited from earlier work

## O=C(O)[C@H]1O[C@@H](Oc2c(-c3cc(O)c(O)c(O)c3)oc3cc(O)cc(O)c3c2=O)[C@H](O)[C@@H](O)[C@@H]1O [myricetin-3-O-β-Dglucuronide]
PTP1B [1]
  IC50 PTP1B inhibitory activity: 9.47 ± 3.31 mg/L (≈ 19.2 µM)

## O=C(O)[C@H]1O[C@@H](Oc2c(-c3ccc(O)c(O)c3)oc3cc(O)cc(O)c3c2=O)[C@H](O)[C@@H](O)[C@@H]1O [quercetin-3-O-β-D-glucuronide]
PTP1B [1]
  IC50 PTP1B inhibitory activity: 7.39 ± 1.15 mg/L (≈ 15.4 µM)

## O=c1c(O)c(-c2ccc(O)c(O)c2)oc2cc(O)cc(O)c12 [Quercetin]
Human lens AR
  inhibition of human lens AR: 50%
Polyol pathway
  reduction in the accumulation of xylitol: 80%
AR [2]; at a dose of 10 μM
  AR inhibition: 95%
AR [2]
  manner of AR inhibition: noncompetitive

## CC1=C[C@H]2c3c(O)cc(-c4cc5ccc(O)cc5o4)cc3O[C@@]3(c4ccc(O)cc4O)Oc4cc(O)ccc4[C@H](C1)[C@@H]23 [mulberrofuran G]
PTP1B [3]
  type of PTP1B enzyme inhibition: mixed-type

## O=C1C=C(O)C(=O)C=C1O [2,5-dihydroxy-p-benzoquinone]
AR [4]
  manner of AR inhibition: noncompetitive

## COc1cc(/C=C/C(=O)CC(=O)/C=C/c2ccc(O)c(OC)c2)ccc1O [curcumin]
AR [5]
  IC50: 6.8 µM
Human recombinant AR
  manner of inhibition of human recombinant AR: noncompetitive

## CC(C)=CC[C@H](O)C1=CC(=O)c2c(O)ccc(O)c2C1=O [Alkannin]
PTP1B [6]
  IC50: 19.5 µM
C57BL/KsJ-db/db mice
  effect on liver injury and inflammation in diabetic mice: protective role
IR-HepG2 cells
  insulin-stimulated 2-NBDG uptake: significantly enhanced
[7]
  IC50: 22.8 µM
AR [8]
  type of inhibition of AR: mixed-inhibition
[9]
  PTP1B mRNA expression: significantly reduced
HepG2 cells [10]
  cytotoxicity on normal HepG2 cells (MTT): insignificant cytotoxicity
PTP1B [11]
  type of inhibition of PTP1B: mixed-inhibition
HepG2 cells [12]
  effect in HepG2 cells pretreated with palmitic acid: protective role

## Cc1cc2c3c(c1)-c1c(O)cc(-c4cc5ccc(O)cc5o4)cc1OC3(c1ccc(O)cc1O)Oc1cc(O)ccc1-2 (stereo not drawn) [albanol B]
PTP1B [3]
  type of PTP1B enzyme inhibition: mixed-type

## CC(C)=CCc1c(-c2ccc(O)cc2O)oc2c([C@H]3C=C(C)C[C@@H](c4ccc(O)cc4O)[C@@H]3C(=O)c3ccc(O)cc3O)c(O)cc(O)c2c1=O [kuwanon G]
PTP1B [3]
  type of PTP1B enzyme inhibition: mixed-type
